Measured values published in ChEMBL document CHEMBL4033692, “Synthesis and biological research of novel azaacridine derivatives as potent DNA-binding ligands and topoisomerase II inhibitors” (Bioorg Med Chem, 2017).
Active and inactive are the calls of the source. The calls are words filed in the database; no cut-off is given here.

Assays:
K562 = test: Antiproliferative activity against human K562 cells after 48 hrs by MTT assay; type: functional, cell-based; settings: K562, 48 h
Outline: (§1)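 MTT assay. Cells were seeded at 5-10×10^3 per well and incubated overnight at 37 °C under 5% CO2. Graded compound concentrations or equal DMSO in fresh medium were then added for 48 h. MTT (5 mg/mL stock) was added for a further 4 h, formazan was dissolved in DMSO, and A490 was read. IC50 is given as mean ± S.D. of three experiments in triplicate.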

HepG2 = test: Antiproliferative activity against human HepG2 cells after 48 hrs by MTT assay; type: functional, cell-based; settings: HepG2, 48 h; outline: as §1
U-937 [1] = test: Antiproliferative activity against human U937 cells after 48 hrs by MTT assay; type: functional, cell-based; settings: U-937, 48 h; outline: as §1
Homo sapiens [2] = organism: Homo sapiens; test: Inhibition of human topoisomerase-2 at 50 to 100 uM using supercoiled pBR322 DNA as substrate after 10 to 15 mins by ethidium bromide staining based electrophoresis
Outline: (§2)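 Relaxation of supercoiled pBR322 (500 ng) by 1 unit of human Top I or Top II, with or without compound in reaction buffer. Reactions ran 10-15 min at 37 °C and were stopped with loading buffer. Products were run on 1% agarose in TAE at 90 V for 25 min and stained with ethidium bromide under UV. Controls were CPT (Top I) and m-AMSA (Top II).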

Homo sapiens [3] = organism: Homo sapiens; test: Inhibition of human topoisomerase-2 at 50 uM using supercoiled pBR322 DNA as substrate after 10 to 15 mins by ethidium bromide staining based electrophoresis relative to control; outline: as §2
Homo sapiens [4] = organism: Homo sapiens; test: Inhibition of human topoisomerase-2 at 10 uM using supercoiled pBR322 DNA as substrate after 10 to 15 mins by ethidium bromide staining based electrophoresis relative to control; outline: as §2
HeLa = test: Antiproliferative activity against human HeLa cells after 48 hrs by MTT assay; type: functional, cell-based; outline: as §1
[5] = Antiproliferative activity against human QSG7701 cells after 48 hrs by MTT assay; type: cell-based; settings: QSG7701, 48 h; outline: as §1
A549 = test: Antiproliferative activity against human A549 cells after 48 hrs by MTT assay; type: functional, cell-based; settings: A549, 48 h; outline: as §1
[6] = biological target: T1, DNA topoisomerase 1 (Homo sapiens) (UniProt P11387); test: Inhibition of human topoisomerase-1 at 100 uM using supercoiled pBR322 DNA as substrate after 10 to 15 mins by ethidium bromide staining based electrophoresis; outline: as §2
T1 sequence (whole entry): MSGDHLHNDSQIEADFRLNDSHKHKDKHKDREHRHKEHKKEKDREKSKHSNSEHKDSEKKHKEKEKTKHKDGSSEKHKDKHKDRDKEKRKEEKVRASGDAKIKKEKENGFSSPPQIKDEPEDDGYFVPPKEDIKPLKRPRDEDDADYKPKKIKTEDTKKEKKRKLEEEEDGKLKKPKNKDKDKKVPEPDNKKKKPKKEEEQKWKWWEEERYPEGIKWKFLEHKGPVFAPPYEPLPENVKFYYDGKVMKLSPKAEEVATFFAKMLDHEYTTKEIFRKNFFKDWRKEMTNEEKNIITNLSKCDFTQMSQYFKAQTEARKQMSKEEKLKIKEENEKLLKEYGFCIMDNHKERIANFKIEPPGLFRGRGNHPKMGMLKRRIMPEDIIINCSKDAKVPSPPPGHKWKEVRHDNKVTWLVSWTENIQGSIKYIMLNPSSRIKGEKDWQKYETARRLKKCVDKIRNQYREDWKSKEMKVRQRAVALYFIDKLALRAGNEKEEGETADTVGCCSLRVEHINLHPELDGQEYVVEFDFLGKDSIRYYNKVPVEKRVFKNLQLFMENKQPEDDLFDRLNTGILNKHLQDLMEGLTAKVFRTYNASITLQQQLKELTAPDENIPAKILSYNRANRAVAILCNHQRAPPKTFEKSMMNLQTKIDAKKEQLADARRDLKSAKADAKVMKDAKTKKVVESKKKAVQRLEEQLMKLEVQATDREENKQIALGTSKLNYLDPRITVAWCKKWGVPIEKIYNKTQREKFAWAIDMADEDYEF

[7] = Safety index, ratio of compound IC50 to m-AMSA IC50 for human QSG7701 cells; type: ADME, cell-based; settings: read-out: Ratio IC50
Bos taurus [8] = organism: Bos taurus; test: Binding affinity to calf thymus DNA assessed as bathochromic shift at 40 uM after 5 mins by UV-Visible absorption spectral analysis
Outline: (§3)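 UV-vis titration in Tris-HCl pH 7.4 in a 1.0 cm quartz cell. Compound was at 40 µM (added from a 5 mM DMSO stock) with ct DNA at final 0, 0.75, 2.25, 3.75, 6.00 and 9.75 µM. Each mixture was incubated 5 min before the absorption spectrum was recorded.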

Bos taurus [9] = organism: Bos taurus; test: Binding affinity to calf thymus DNA after 5 mins by UV-Visible absorption spectral analysis; outline: as §3
Bos taurus [10] = organism: Bos taurus; test: Binding affinity to calf thymus DNA after 5 mins by fluorescence emission spectral analysis
Outline: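 Fluorescence titration in Tris-HCl pH 7.4. Compound came from a 5 mM DMSO stock, with ct DNA at final 0, 0.2, 0.7, 1, 1.5 and 2.5 µM. Mixtures were incubated 5 min before emission spectra were recorded. Quenching was fitted to F0/F = 1 + Kq[Q].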

U-937 [11] = test: Induction of apoptosis in human U937 cells after 48 hrs by Annexin-V FITC/propidium iodide staining based flow cytometry; type: functional, cell-based
Outline: (§4)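 U937 cells were treated for 48 h at 0, 1 or 2.5 µM. Phosphatidylserine externalization (Annexin V-FITC) and membrane integrity (PI) were then read by flow cytometry using a kit per the manufacturer's instructions.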

U-937 [12] = test: Induction of apoptosis in human U937 cells assessed as live cells at 1 uM after 48 hrs by Annexin-V FITC/propidium iodide staining based flow cytometry (reference value: 92.4%); type: functional; outline: as §4
U-937 [13] = test: Induction of apoptosis in human U937 cells assessed as early apoptotic cells at 1 uM after 48 hrs by Annexin-V FITC/propidium iodide staining based flow cytometry (reference value: 7.42%); type: functional; outline: as §4
U-937 [14] = test: Induction of apoptosis in human U937 cells assessed as late apoptotic cells at 1 uM after 48 hrs by Annexin-V FITC/propidium iodide staining based flow cytometry (reference value: 0.144%); type: functional; outline: as §4
U-937 [15] = test: Induction of apoptosis in human U937 cells assessed as necrotic cells at 1 uM after 48 hrs by Annexin-V FITC/propidium iodide staining based flow cytometry relative to control; type: functional; outline: as §4
U-937 [16] = test: Induction of apoptosis in human U937 cells assessed as live cells at 2.5 uM after 48 hrs by Annexin-V FITC/propidium iodide staining based flow cytometry (reference value: 92.4%); type: functional; outline: as §4
U-937 [17] = test: Induction of apoptosis in human U937 cells assessed as early apoptotic cells at 2.5 uM after 48 hrs by Annexin-V FITC/propidium iodide staining based flow cytometry (reference value: 7.42%); type: functional; outline: as §4
U-937 [18] = test: Induction of apoptosis in human U937 cells assessed as late apoptotic cells at 2.5 uM after 48 hrs by Annexin-V FITC/propidium iodide staining based flow cytometry (reference value: 0.144%); type: functional; outline: as §4
U-937 [19] = test: Induction of apoptosis in human U937 cells assessed as necrotic cells at 2.5 uM after 48 hrs by Annexin-V FITC/propidium iodide staining based flow cytometry relative to control; type: functional; outline: as §4
U-937 [20] = test: Induction of apoptosis in human U937 cells assessed as increase in cleaved caspase-8 protein expression at 1 to 2.5 uM after 48 hrs by Western blot analysis; type: functional, cell-based
Outline: (§5)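 U937 cells in dishes were exposed to 1 or 2.5 µM for 48 h and lysed on ice for 0.5 h. Protein was quantified by BCA, run on 12% SDS-PAGE and transferred to PVDF. Membranes were blocked in 5% milk for 1 h, and primary antibody was applied overnight at 4 °C. Cleaved caspase-3/7/8 was detected with β-actin as loading control.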

U-937 [21] = test: Induction of apoptosis in human U937 cells assessed as increase in cleaved caspase-7 protein expression at 1 to 2.5 uM after 48 hrs by Western blot analysis; type: functional, cell-based; outline: as §5
U-937 [22] = test: Induction of apoptosis in human U937 cells assessed as increase in cleaved caspase-3 protein expression at 1 to 2.5 uM after 48 hrs by Western blot analysis; type: functional, cell-based; outline: as §5

SMILES | IC50 (K562) [µM] | IC50 (HepG2) [µM] | IC50 (U-937 [1]) [µM] | topoisomerase II inhibition (active/inactive) (Homo sapiens [2]) | inhibition (Homo sapiens [3]) | inhibition (Homo sapiens [4]) [%] | IC50 (HeLa) [µM] | IC50 [5] [µM] | also measured
COc1ccc2nc3cc(Cl)ccc3c(Nc3ccncc3)c2n1 | 13.7 | > 20 | > 20 | Active | > 50% | > 40 | – | – | –
COc1cc(NS(C)(=O)=O)ccc1Nc1c2ccccc2nc2ccccc12 [AMSACRINE] | 0.88 | 5.21 | 0.61 | – | Active | 56.9 | 19.2 | 6.43 | –
COc1ccc2nc3cc(Cl)ccc3c(Nc3cccc(F)c3)c2n1 | 15.5 | > 20 | > 20 | Active | > 50% | > 40 | – | – | –
COc1ccc2nc3cc(Cl)ccc3c(NCc3nc4ccccc4n3CCN(C)C)c2n1 | 7.59 | > 20 | 0.76 | Active | > 50% | 75.1 | 14.8 | 21.2 | IC50 (A549): 13.1 µM; inhibition [6]: Active
COc1ccc2nc3cc(Cl)ccc3c(Nc3ccc(C)cc3C)c2n1 | 14 | > 20 | > 20 | Active | > 50% | – | – | – | –
COc1ccc2nc3cc(Cl)ccc3c(NCc3nc4ccccc4[nH]3)c2n1 | 6.06 | 6.62 | 0.57 | Active | > 50% | – | 12.6 | 29.4 | IC50 (A549): 4.8 µM; selectivity ratio [7]: > 3; Activity (Bos taurus [8]): Active; Kb (Bos taurus [9]): 3.34 ×10⁵ /M; Kq (Bos taurus [10]): 2.34 ×10⁵ /M; Activity (U-937 [11]): Dose-dependent effect; Activity (U-937 [12]): 75.8%; Activity (U-937 [13]): 17.5%; Activity (U-937 [14]): 6.48%; Activity (U-937 [15]): 0.227%; Activity (U-937 [16]): 61.3%; Activity (U-937 [17]): 26.2%; Activity (U-937 [18]): 12.2%; Activity (U-937 [19]): 0.322%; Activity (U-937 [20]): Active; Activity (U-937 [21]): Active; Activity (U-937 [22]): Active
COc1ccc2nc3cc(Cl)ccc3c(NCc3nc4ccccc4[nH]3)c2c1 | > 20 | > 20 | – | – | – | – | – | – | –
COc1ccc(Nc2c3ccc(Cl)cc3nc3ccc(OC)nc23)cc1 | 13.8 | > 20 | > 20 | Active | > 50% | – | – | – | –
CC[C@@]1(O)C(=O)OCc2c1cc1n(c2=O)Cc2cc3ccccc3nc2-1 [CAMPTOTHECIN] | – | 4.92 | – | – | – | – | 3.8 | < 1 | IC50 (A549): < 1 µM
COc1ccc2nc3cc(Cl)ccc3c(Nc3ccccc3F)c2n1 | 10.9 | > 20 | > 20 | Active | 28.1% | – | – | – | –
COc1ccc2nc3cc(Cl)ccc3c(Nc3ccccc3Cl)c2n1 | 6.1 | > 20 | > 20 | Active | > 50% | > 40 | – | – | –
COc1ccc2nc3cc(Cl)ccc3c(Nc3ccc(F)cc3)c2n1 | 16.5 | > 20 | > 20 | Active | > 50% | > 40 | – | – | –
